In ChEMBL document CHEMBL3734675, “Synthesis, antimycobacterial and antibacterial activity of fluoroquinolone derivatives containing an 3-alkoxyimino-4-(cyclopropylanimo)methylpyrrolidine moiety” (2015):
In brackets after ≈: the same amount, converted by molar mass.

Key:
Type in all cases: functional
[1] = tested on: Staphylococcus epidermidis; assay: Potency index, ratio of ciprofloxacin MIC to compound MIC for methicillin-resistant Staphylococcus epidermidis 14-22
[2] = tested on: Staphylococcus epidermidis; assay: Potency index, ratio of levofloxacin MIC to compound MIC for methicillin-resistant Staphylococcus epidermidis 14-21
[3] = tested on: Staphylococcus epidermidis; assay: Potency index, ratio of levofloxacin MIC to compound MIC for methicillin-resistant Staphylococcus epidermidis 14-22
Enterococcus faecalis [4] = assay: Potency index, ratio of levofloxacin MIC to compound MIC for Enterococcus faecalis 14-1
Escherichia coli [5] = assay: Antibacterial activity against extended-spectrum beta-lactamase producing Escherichia coli 14-1 after 18 to 24 hrs by two-fold serial dilution method
How it was run: (§1)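 Twofold serial dilution in agar media against Gram-positive and Gram-negative strains. Plates incubated at 35 °C for 18–24 h. MIC read as the lowest compound concentration giving complete inhibition of bacterial growth.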

Staphylococcus aureus [6] = assay: Antibacterial activity against methicillin-sensitive Staphylococcus aureus 14-1 after 18 to 24 hrs by two-fold serial dilution method; how it was run: as §1
[7] = tested on: Staphylococcus epidermidis; assay: Potency index, ratio of ciprofloxacin MIC to compound MIC for methicillin-resistant Staphylococcus epidermidis 14-37
Escherichia coli [8] = assay: Antibacterial activity against Escherichia coli 14-2 after 18 to 24 hrs by two-fold serial dilution method; how it was run: as §1
Staphylococcus aureus [9] = assay: Potency index, ratio of ciprofloxacin MIC to compound MIC for methicillin-resistant Staphylococcus aureus 14-5
Enterococcus faecium [10] = assay: Potency index, ratio of levofloxacin MIC to compound MIC for Enterococcus faecium 14-2
Enterococcus faecium [11] = assay: Potency index, ratio of ciprofloxacin MIC to compound MIC for Enterococcus faecium 14-2
Klebsiella pneumoniae [12] = assay: Antibacterial activity against extended-spectrum beta-lactamase producing Klebsiella pneumoniae 14-17 after 18 to 24 hrs by two-fold serial dilution method; how it was run: as §1
Enterococcus faecium [13] = assay: Potency index, ratio of ciprofloxacin MIC to compound MIC for Enterococcus faecium 14-5
Klebsiella pneumoniae [14] = assay: Antibacterial activity against Klebsiella pneumoniae 14-2 after 18 to 24 hrs by two-fold serial dilution method; how it was run: as §1
Klebsiella pneumoniae [15] = assay: Antibacterial activity against extended-spectrum beta-lactamase producing Klebsiella pneumoniae 14-18 after 18 to 24 hrs by two-fold serial dilution method; how it was run: as §1
Pseudomonas aeruginosa [16] = assay: Antibacterial activity against Pseudomonas aeruginosa 14-15 after 18 to 24 hrs by two-fold serial dilution method; how it was run: as §1
Enterococcus faecalis [17] = assay: Potency index, ratio of ciprofloxacin MIC to compound MIC for Enterococcus faecalis 14-1
Pseudomonas aeruginosa [18] = assay: Antibacterial activity against Pseudomonas aeruginosa 14-14 after 18 to 24 hrs by two-fold serial dilution method; how it was run: as §1
Enterococcus faecalis [19] = assay: Antibacterial activity against Enterococcus faecalis 14-2 after 18 to 24 hrs by two-fold serial dilution method; how it was run: as §1
Escherichia coli [20] = assay: Antibacterial activity against Escherichia coli ATCC 25922 after 18 to 24 hrs by two-fold serial dilution method; how it was run: as §1
[21] = tested on: Staphylococcus epidermidis; assay: Antibacterial activity against methicillin-sensitive Staphylococcus epidermidis 14-2 after 18 to 24 hrs by two-fold serial dilution method; how it was run: as §1
Enterococcus faecium [22] = assay: Antibacterial activity against Enterococcus faecium 14-2 after 18 to 24 hrs by two-fold serial dilution method; how it was run: as §1
Pseudomonas aeruginosa [23] = assay: Antibacterial activity against Pseudomonas aeruginosa 14-16 after 18 to 24 hrs by two-fold serial dilution method; how it was run: as §1
Pseudomonas aeruginosa [24] = assay: Antibacterial activity against Pseudomonas aeruginosa ATCC 27853 after 18 to 24 hrs by two-fold serial dilution method; how it was run: as §1
Staphylococcus aureus [25] = assay: Antibacterial activity against methicillin-resistant Staphylococcus aureus 14-4 after 18 to 24 hrs by two-fold serial dilution method
How it was run: (§2)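 Agar media, standard twofold serial dilution. MIC is the lowest concentration giving complete inhibition of bacterial growth after incubation at 35 °C for 18–24 h. Ciprofloxacin and levofloxacin were run as comparators.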

Klebsiella pneumoniae [26] = assay: Antibacterial activity against Klebsiella pneumoniae 14-1 after 18 to 24 hrs by two-fold serial dilution method; how it was run: as §1
Enterococcus faecalis [27] = assay: Potency index, ratio of ciprofloxacin MIC to compound MIC for Enterococcus faecalis 14-2
[28] = tested on: Staphylococcus epidermidis; assay: Antibacterial activity against methicillin-resistant Staphylococcus epidermidis 14-21 after 18 to 24 hrs by two-fold serial dilution method; how it was run: as §2
Enterococcus faecium [29] = assay: Potency index, ratio of levofloxacin MIC to compound MIC for Enterococcus faecium 14-5
Escherichia coli [30] = assay: Antibacterial activity against Escherichia coli 14-1 after 18 to 24 hrs by two-fold serial dilution method; how it was run: as §1
Staphylococcus aureus [31] = assay: Potency index, ratio of levofloxacin MIC to compound MIC for methicillin-resistant Staphylococcus aureus 14-4
Klebsiella pneumoniae [32] = assay: Antibacterial activity against Klebsiella pneumoniae 14-3 after 18 to 24 hrs by two-fold serial dilution method; how it was run: as §1
[33] = tested on: Staphylococcus epidermidis; assay: Antibacterial activity against methicillin-resistant Staphylococcus epidermidis 14-39 after 18 to 24 hrs by two-fold serial dilution method; how it was run: as §2
Staphylococcus aureus [34] = assay: Potency index, ratio of ciprofloxacin MIC to compound MIC for methicillin-resistant Staphylococcus aureus 14-4
[35] = tested on: Staphylococcus epidermidis; assay: Antibacterial activity against methicillin-resistant Staphylococcus epidermidis 14-22 after 18 to 24 hrs by two-fold serial dilution method; how it was run: as §2
[36] = tested on: Staphylococcus epidermidis; assay: Potency index, ratio of ciprofloxacin MIC to compound MIC for methicillin-resistant Staphylococcus epidermidis 14-21
Staphylococcus aureus [37] = assay: Antibacterial activity against methicillin-resistant Staphylococcus aureus 14-5 after 18 to 24 hrs by two-fold serial dilution method; how it was run: as §2
Enterococcus faecalis [38] = assay: Antibacterial activity against Enterococcus faecalis 14-1 after 18 to 24 hrs by two-fold serial dilution method; how it was run: as §1
[39] = tested on: Staphylococcus epidermidis; assay: Potency index, ratio of levofloxacin MIC to compound MIC for methicillin-resistant Staphylococcus epidermidis 14-37
Enterococcus faecium [40] = assay: Antibacterial activity against Enterococcus faecium 14-5 after 18 to 24 hrs by two-fold serial dilution method; how it was run: as §1
[41] = tested on: Staphylococcus epidermidis; assay: Potency index, ratio of levofloxacin MIC to compound MIC for methicillin-resistant Staphylococcus epidermidis 14-39
Enterococcus faecium [42] = assay: Antibacterial activity against Enterococcus faecium 14-6 after 18 to 24 hrs by two-fold serial dilution method; how it was run: as §1
[43] = tested on: Staphylococcus epidermidis; assay: Potency index, ratio of ciprofloxacin MIC to compound MIC for methicillin-resistant Staphylococcus epidermidis 14-39
[44] = tested on: Staphylococcus epidermidis; assay: Antibacterial activity against methicillin-resistant Staphylococcus epidermidis 14-37 after 18 to 24 hrs by two-fold serial dilution method; how it was run: as §2
Streptococcus pneumoniae = assay: Antibacterial activity against methicillin-resistant Streptococcus pneumoniae ATCC 19615 after 18 to 24 hrs by two-fold serial dilution method; how it was run: as §2
Staphylococcus aureus [45] = assay: Antibacterial activity against methicillin-sensitive Staphylococcus aureus 14-3 after 18 to 24 hrs by two-fold serial dilution method; how it was run: as §1
Staphylococcus aureus [46] = assay: Antibacterial activity against methicillin-sensitive Staphylococcus aureus 14-4 after 18 to 24 hrs by two-fold serial dilution method; how it was run: as §1
Escherichia coli [47] = assay: Antibacterial activity against extended-spectrum beta-lactamase producing Escherichia coli 14-2 after 18 to 24 hrs by two-fold serial dilution method; how it was run: as §1
Staphylococcus aureus [48] = assay: Antibacterial activity against Staphylococcus aureus CMCC 26003 after 18 to 24 hrs by two-fold serial dilution method; how it was run: as §1
Klebsiella pneumoniae [49] = assay: Antibacterial activity against extended-spectrum beta-lactamase producing Klebsiella pneumoniae 14-19 after 18 to 24 hrs by two-fold serial dilution method; how it was run: as §1
Staphylococcus aureus [50] = assay: Potency index, ratio of levofloxacin MIC to compound MIC for methicillin-resistant Staphylococcus aureus 14-5
Klebsiella pneumoniae [51] = assay: Antibacterial activity against Klebsiella pneumoniae 14-4 after 18 to 24 hrs by two-fold serial dilution method; how it was run: as §1
Enterococcus faecium [52] = assay: Potency index, ratio of ciprofloxacin MIC to compound MIC for Enterococcus faecium 14-6
Enterococcus faecium [53] = assay: Potency index, ratio of levofloxacin MIC to compound MIC for Enterococcus faecium 14-6
Pseudomonas aeruginosa [54] = assay: Antibacterial activity against Pseudomonas aeruginosa 14-9 after 18 to 24 hrs by two-fold serial dilution method; how it was run: as §1
Enterococcus faecalis [55] = assay: Potency index, ratio of levofloxacin MIC to compound MIC for Enterococcus faecalis 14-2

O=C(O)c1cn2c3c(c(N4C/C(=N/OCc5ccccc5)C(CNC5CC5)C4)c(F)cc3c1=O)OC[C@@H]2CF (stereo partly specified)
Ratio [1]: 2 | Ratio [2]: 2 | Ratio [3]: 2 | Ratio (Enterococcus faecalis [4]): 2 | MIC (Escherichia coli [5]): 4 µg/mL (≈ 7.43 µM) | MIC (Staphylococcus aureus [6]): 1 µg/mL (≈ 1.86 µM) | Ratio [7]: 2 | MIC (Escherichia coli [8]): > 64 µg/mL | Ratio (Staphylococcus aureus [9]): 2 | Ratio (Enterococcus faecium [10]): 2 | Ratio (Enterococcus faecium [11]): 2 | MIC (Klebsiella pneumoniae [12]): 64 µg/mL (≈ 119 µM) | Ratio (Enterococcus faecium [13]): 2 | MIC (Klebsiella pneumoniae [14]): 32 µg/mL (≈ 59.4 µM) | MIC (Klebsiella pneumoniae [15]): 32 µg/mL (≈ 59.4 µM) | MIC (Pseudomonas aeruginosa [16]): 64 µg/mL (≈ 119 µM) | Ratio (Enterococcus faecalis [17]): 2 | MIC (Pseudomonas aeruginosa [18]): 64 µg/mL (≈ 119 µM) | MIC (Enterococcus faecalis [19]): 0.25 µg/mL (≈ 0.464 µM) | MIC (Escherichia coli [20]): 1 µg/mL (≈ 1.86 µM) | MIC [21]: 8 µg/mL (≈ 14.9 µM) | MIC (Enterococcus faecium [22]): 1 µg/mL (≈ 1.86 µM) | MIC (Pseudomonas aeruginosa [23]): 32 µg/mL (≈ 59.4 µM) | MIC (Pseudomonas aeruginosa [24]): 32 µg/mL (≈ 59.4 µM) | MIC (Staphylococcus aureus [25]): 2 µg/mL (≈ 3.71 µM) | MIC (Klebsiella pneumoniae [26]): 64 µg/mL (≈ 119 µM) | Ratio (Enterococcus faecalis [27]): 2 | MIC [28]: 2 µg/mL (≈ 3.71 µM) | Ratio (Enterococcus faecium [29]): 2 | MIC (Escherichia coli [30]): > 64 µg/mL | Ratio (Staphylococcus aureus [31]): 2 | MIC (Klebsiella pneumoniae [32]): 64 µg/mL (≈ 119 µM) | MIC [33]: 2 µg/mL (≈ 3.71 µM) | Ratio (Staphylococcus aureus [34]): 2 | MIC [35]: 2 µg/mL (≈ 3.71 µM) | Ratio [36]: 2 | MIC (Staphylococcus aureus [37]): 4 µg/mL (≈ 7.43 µM) | MIC (Enterococcus faecalis [38]): 1 µg/mL (≈ 1.86 µM) | Ratio [39]: 2 | MIC (Enterococcus faecium [40]): 8 µg/mL (≈ 14.9 µM) | Ratio [41]: 2 | MIC (Enterococcus faecium [42]): 8 µg/mL (≈ 14.9 µM) | Ratio [43]: 2 | MIC [44]: 2 µg/mL (≈ 3.71 µM) | MIC (Streptococcus pneumoniae): 0.125 µg/mL (≈ 0.232 µM) | MIC (Staphylococcus aureus [45]): 0.015 µg/mL (≈ 0.0279 µM) | MIC (Staphylococcus aureus [46]): 0.03 µg/mL (≈ 0.0557 µM) | MIC (Escherichia coli [47]): > 64 µg/mL | MIC (Staphylococcus aureus [48]): < 0.008 µg/mL | MIC (Klebsiella pneumoniae [49]): 32 µg/mL (≈ 59.4 µM) | Ratio (Staphylococcus aureus [50]): 2 | MIC (Klebsiella pneumoniae [51]): > 64 µg/mL | Ratio (Enterococcus faecium [52]): 2 | Ratio (Enterococcus faecium [53]): 2 | MIC (Pseudomonas aeruginosa [54]): 32 µg/mL (≈ 59.4 µM) | Ratio (Enterococcus faecalis [55]): 2
